Laboratory results taken from PMC5189635 (ChemMedChem, 2016).
Converted amounts (≈) assume the structure as drawn. Read-outs that look alike come from different tables or passages of the source. Marks after values point to notes of the source that are not given here.

How the values were obtained:
[1] = tested on: Shigella flexneri ATCC12022; assay: Bacteriostatic effect; format: cell-based
Outline: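 Broth microdilution per CLSI guidelines: LB with 0.2% glucose, exponential-phase cells (OD600 ≈ 0.5), 2% DMSO final. Permeabilizer, where added, was PMBN 25 μg/mL or NAB7061 4 μg/mL. Incubated 24 h at 37 °C with shaking at 250 rpm. Run in triplicate in three separate experiments. MIC is the lowest concentration with no growth.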

[2] = molecular target: PaSecA (Pseudomonas aeruginosa, UniProt Q9LCT3); details: read-out: Protein translocation IC50; PaSecA-liposomes; published RB; cited from earlier work
PaSecA, sequence (Q9LCT3 whole entry): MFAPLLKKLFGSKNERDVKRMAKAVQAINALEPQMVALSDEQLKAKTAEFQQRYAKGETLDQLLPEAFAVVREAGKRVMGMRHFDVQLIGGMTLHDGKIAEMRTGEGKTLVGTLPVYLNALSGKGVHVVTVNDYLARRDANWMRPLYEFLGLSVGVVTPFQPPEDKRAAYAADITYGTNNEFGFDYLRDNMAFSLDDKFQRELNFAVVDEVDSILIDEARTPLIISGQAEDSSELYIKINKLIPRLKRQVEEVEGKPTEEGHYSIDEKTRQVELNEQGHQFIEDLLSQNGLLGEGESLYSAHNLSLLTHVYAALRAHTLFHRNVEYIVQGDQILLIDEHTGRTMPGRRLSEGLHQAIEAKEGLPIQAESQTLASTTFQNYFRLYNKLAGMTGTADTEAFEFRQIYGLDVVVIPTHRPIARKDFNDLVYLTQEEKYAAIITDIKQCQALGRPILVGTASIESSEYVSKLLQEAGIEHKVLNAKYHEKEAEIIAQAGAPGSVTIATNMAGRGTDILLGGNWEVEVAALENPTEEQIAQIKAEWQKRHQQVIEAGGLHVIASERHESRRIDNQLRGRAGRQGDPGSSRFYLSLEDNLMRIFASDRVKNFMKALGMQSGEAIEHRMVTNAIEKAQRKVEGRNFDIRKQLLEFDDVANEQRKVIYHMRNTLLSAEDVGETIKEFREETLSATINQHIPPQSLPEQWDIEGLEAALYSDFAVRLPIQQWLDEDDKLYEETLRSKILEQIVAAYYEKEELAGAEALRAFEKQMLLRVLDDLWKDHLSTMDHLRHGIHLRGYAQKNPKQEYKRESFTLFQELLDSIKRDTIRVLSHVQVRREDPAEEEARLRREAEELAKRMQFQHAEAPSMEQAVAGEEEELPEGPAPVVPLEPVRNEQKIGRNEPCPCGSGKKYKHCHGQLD

[3] = tested on: E. coli MC4100; assay: Bacteriostatic effect; format: cell-based
[4] = molecular target: H+-ATPase (Escherichia coli, UniProt P0ABB0+P0ABB4); assay: In vitro ATPase activity, H+-ATPase; format: biochemical; details: read-out: ATPase activity IC50
H+-ATPase, sequence (P0ABB0 whole entry): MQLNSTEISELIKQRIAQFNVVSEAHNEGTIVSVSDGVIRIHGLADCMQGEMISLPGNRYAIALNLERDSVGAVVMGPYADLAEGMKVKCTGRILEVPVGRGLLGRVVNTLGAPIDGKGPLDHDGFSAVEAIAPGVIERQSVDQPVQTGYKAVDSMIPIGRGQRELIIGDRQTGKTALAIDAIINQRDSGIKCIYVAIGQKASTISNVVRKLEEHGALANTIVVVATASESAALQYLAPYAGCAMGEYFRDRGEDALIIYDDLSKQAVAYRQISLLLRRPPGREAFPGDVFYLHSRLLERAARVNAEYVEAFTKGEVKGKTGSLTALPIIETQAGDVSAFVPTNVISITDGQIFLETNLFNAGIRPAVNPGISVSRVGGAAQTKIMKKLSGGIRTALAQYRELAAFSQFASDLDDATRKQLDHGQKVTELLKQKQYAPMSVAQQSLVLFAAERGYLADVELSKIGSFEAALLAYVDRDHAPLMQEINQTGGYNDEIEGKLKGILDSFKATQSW
H+-ATPase, sequence (P0ABB4 2-460): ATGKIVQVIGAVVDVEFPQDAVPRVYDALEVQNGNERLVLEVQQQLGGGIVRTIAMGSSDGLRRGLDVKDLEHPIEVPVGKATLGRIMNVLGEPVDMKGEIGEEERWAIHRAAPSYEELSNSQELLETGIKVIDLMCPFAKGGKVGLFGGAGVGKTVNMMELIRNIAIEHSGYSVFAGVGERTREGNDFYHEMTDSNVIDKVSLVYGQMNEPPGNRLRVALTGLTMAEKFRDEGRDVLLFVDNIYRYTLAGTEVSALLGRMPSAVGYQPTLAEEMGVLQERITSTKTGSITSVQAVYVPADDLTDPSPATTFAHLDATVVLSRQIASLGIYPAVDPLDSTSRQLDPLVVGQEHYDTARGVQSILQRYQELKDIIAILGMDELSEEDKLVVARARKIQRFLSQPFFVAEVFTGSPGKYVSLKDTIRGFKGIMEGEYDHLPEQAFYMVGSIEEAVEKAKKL
H+-ATPase, sequence (P0ABA6 whole entry, further chain): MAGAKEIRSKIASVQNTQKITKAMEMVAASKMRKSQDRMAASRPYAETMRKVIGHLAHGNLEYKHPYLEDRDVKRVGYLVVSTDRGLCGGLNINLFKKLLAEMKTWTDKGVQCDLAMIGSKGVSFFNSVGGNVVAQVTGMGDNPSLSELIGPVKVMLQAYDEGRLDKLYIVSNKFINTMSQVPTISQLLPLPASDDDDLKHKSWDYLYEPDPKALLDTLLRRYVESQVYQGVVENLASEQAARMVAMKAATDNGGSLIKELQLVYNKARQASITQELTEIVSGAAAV

[5] = tested on: K. pneumoniae BARB 105; assay: MIC, K. pneumoniae BARB 105; format: cell-based
[6] = molecular target: SpuB ATPase (Pseudomonas aeruginosa, UniProt Q9I6J3); assay: In vitro ATPase activity, SpuB; format: biochemical; details: read-out: ATPase activity IC50
[7] = tested on: E. coli C291-b1; assay: MIC, E. coli C291-b1; format: cell-based
[8] = tested on: E. coli NR698; assay: Bacteriostatic effect; format: cell-based; details: Addition None
[9] = tested on: P. aeruginosa T15464 (MDR); assay: MIC, P. aeruginosa T15464; format: cell-based
[10] = tested on: S. typhimurium SL1344; assay: MIC, S. typhimurium SL1344; format: cell-based
[11] = tested on: Klebisiella spp.; assay: MIC, Klebisiella spp.; format: cell-based
[12] = tested on: A. baumanii ATCC9955; assay: MIC, A. baumanii ATCC9955; format: cell-based
[13] = K. pneumoniae BARB 105, NAB7061 4 μg/mL
[14] = K. pneumoniae BARB 105, PMBN 25 μg/mL
[15] = E. coli C291-b1, NAB7061 4 μg/mL
[16] = P. aeruginosa T15464 (MDR), NAB7061 4 μg/mL
[17] = P. aeruginosa T15464 (MDR), PMBN 3 μg/mL
[18] = S. typhimurium SL1344, NAB7061 4 μg/mL
[19] = S. typhimurium SL1344, PMBN 25 μg/mL
[20] = Klebisiella spp., Addition None
[21] = Klebisiella spp., NAB7061 4 μg/mL
[22] = Klebisiella spp., PMBN 25 μg/mL
[23] = A. baumanii ATCC9955, NAB7061 4 μg/mL
[24] = A. baumanii ATCC9955, PMBN 25 μg/mL
[25] = Pseudomonas aeruginosa, read-out: MIC100
[26] = Salmonella enterica, TYPHIMURIUM
[27] = Acinetobacter baumannii, ATCC9955

| Compound | MIC [5, 13] | MIC [5, 14] | MIC [7, 15] | MIC ([7]; E. coli C291-b1, PMBN 25 μg/mL) | MIC [9, 16] | MIC [9, 17] | MIC [10, 18] [µg/mL] | MIC [10, 19] [µg/mL] | MIC [11, 20] | MIC [11, 21] | MIC [11, 22] | MIC [12, 23] | MIC [12, 24] | MIC [9, 25] [µg/mL] | MIC [10, 26] [µg/mL] | MIC [12, 27] [µg/mL] | other results |
| --- | --- | --- | --- | --- | --- | --- | --- | --- | --- | --- | --- | --- | --- | --- | --- | --- | --- |
| O=C1OC2(c3cc(I)c(O)c(I)c3Oc3c2cc(I)c(O)c3I)c2c(Cl)c(Cl)c(Cl)c(Cl)c21 [RB, Rose Bengal] | >254 ^* μg/mL | 25.4 µg/mL (≈ 26.1 µM) | >254 ^* μg/mL | 3.2 µg/mL (≈ 3.29 µM) | 3.2 µg/mL (≈ 3.29 µM) | 0.4 µg/mL (≈ 0.411 µM) | 254 (≈ 261 µM) | 17 (≈ 17.5 µM) | >1,272 ^* μg/mL | >254 ^* μg/mL | >254 ^* μg/mL | 127.2 µg/mL (≈ 131 µM) | 80.6 µg/mL (≈ 82.8 µM) |  |  |  | MIC ([1]; Shigella flexneri ATCC12022, NAB7061 4 μg/mL): 1.6 µg/mL (≈ 1.64 µM); MIC ([1]; Shigella flexneri ATCC12022, PMBN 25 μg/mL): 7.5 µg/mL (≈ 7.7 µM); IC50 [2]: 1 µM; MIC ([3]; E. coli MC4100, Addition None): >1,272 ^* μg/mL; MIC ([3]; E. coli MC4100, NAB7061 4 μg/mL): 2.0 µg/mL (≈ 2.05 µM); MIC ([3]; E. coli MC4100, PMBN 25 μg/mL): 15.9 µg/mL (≈ 16.3 µM); IC50 [4]: 60 µM; MIC ([5]; K. pneumoniae BARB 105, Addition None): >1,272 ^* μg/mL; IC50 [6]: > 200 µM; MIC ([7]; E. coli C291-b1, Addition None): >1,272 ^* μg/mL; MIC [8]: 4.5 µg/mL (≈ 4.62 µM); MIC ([9]; P. aeruginosa T15464 (MDR), Addition None): >1,272 ^* μg/mL; MIC ([10]; S. typhimurium SL1344, Addition None): >1,272 ^* μg/mL; MIC ([12]; A. baumanii ATCC9955, Addition None): >1,272 ^* μg/mL |
| CC1(C)S[C@@H]2[C@H](NC(=O)C(C(=O)O)c3ccccc3)C(=O)N2[C@H]1C(=O)O (stereo partly shown) [Carbenicillin] | >1,000 μg/mL | >1,000 μg/mL | >1,000 μg/mL | >1,000 μg/mL | >1,000 μg/mL | >1,000 μg/mL | >500 | >500 | >1,250 μg/mL | >1,250 μg/mL |  | >1,000 μg/mL | >1,000 μg/mL | > 1000 | > 500 | > 1000 | MIC ([5]; Klebsiella pneumoniae, BARB105): > 1000 µg/mL; MIC ([7]; Escherichia coli, C291B1): > 1000 µg/mL; MIC ([9]; Pseudomonas aeruginosa): > 1000 µg/mL; MIC [11]: > 1250 µg/mL |
| CC[C@H]1OC(=O)[C@H](C)[C@@H](O[C@H]2C[C@@](C)(OC)[C@@H](O)[C@H](C)O2)[C@H](C)[C@@H](O[C@@H]2O[C@H](C)C[C@H](N(C)C)[C@H]2O)[C@](C)(O)C[C@@H](C)C(=O)[C@H](C)[C@@H](O)[C@]1(C)O [erythromycin] |  |  |  |  |  |  |  |  |  |  |  |  |  | > 1000 |  |  |  |
| CN[C@H](CC(C)C)C(=O)N[C@H]1C(=O)N[C@@H](CC(N)=O)C(=O)N[C@H]2C(=O)N[C@H]3C(=O)N[C@H](C(=O)N[C@H](C(=O)O)c4cc(O)cc(O)c4-c4cc3ccc4O)[C@H](O)c3ccc(c(Cl)c3)Oc3cc2cc(c3O[C@@H]2O[C@H](CO)[C@@H](O)[C@H](O)[C@H]2O[C@H]2C[C@](C)(N)[C@H](O)[C@H](C)O2)Oc2ccc(cc2Cl)[C@H]1O [Vancomycin] |  |  |  |  |  |  | >250 |  | 1000 µg/mL (≈ 690 µM) | 250 µg/mL (≈ 173 µM) | 250 µg/mL (≈ 173 µM) | 250 µg/mL (≈ 173 µM) | 250 µg/mL (≈ 173 µM) |  | > 250 | 250 (≈ 173 µM) | MIC ([1]; Shigella flexneri, ATCC12022, Shigella flexneri ATCC12022, Addition None): > 250 µg/mL; MIC ([1]; Shigella flexneri, ATCC12022, Shigella flexneri ATCC12022, NAB7061 4 μg/mL): 250 µg/mL (≈ 173 µM); MIC ([1]; Shigella flexneri, ATCC12022, Shigella flexneri ATCC12022, PMBN 25 μg/mL): 62.5 µg/mL (≈ 43.1 µM); MIC ([3]; Escherichia coli, MC4100, E. coli MC4100, Addition None): 250 µg/mL (≈ 173 µM); MIC ([3]; Escherichia coli, MC4100, E. coli MC4100, PMBN 25 μg/mL): 31.3 µg/mL (≈ 21.6 µM); MIC ([5]; Klebsiella pneumoniae, BARB105, K. pneumoniae BARB 105, Addition None): > 1000 µg/mL; MIC ([5]; Klebsiella pneumoniae, BARB105, K. pneumoniae BARB 105, NAB7061 4 μg/mL): 1000 µg/mL (≈ 690 µM); MIC ([5]; Klebsiella pneumoniae, BARB105, K. pneumoniae BARB 105, PMBN 25 μg/mL): 500 µg/mL (≈ 345 µM); MIC ([7]; Escherichia coli, C291B1, E. coli C291-b1, Addition None): > 250 µg/mL; MIC ([7]; Escherichia coli, C291B1, E. coli C291-b1, NAB7061 4 μg/mL): 125 µg/mL (≈ 86.3 µM); MIC ([7]; Escherichia coli, C291B1, E. coli C291-b1, PMBN 25 μg/mL): 31 µg/mL (≈ 21.4 µM); MIC ([9]; Pseudomonas aeruginosa, P. aeruginosa T15464 (MDR), Addition None): > 1000 µg/mL; MIC ([9]; Pseudomonas aeruginosa, P. aeruginosa T15464 (MDR), NAB7061 4 μg/mL): > 1000 µg/mL; MIC ([9]; Pseudomonas aeruginosa, P. aeruginosa T15464 (MDR), PMBN 3 μg/mL): 31 µg/mL (≈ 21.4 µM); MIC ([9]; Pseudomonas aeruginosa, read-out: MIC100, clinical MDR P. aeruginosa strain T15464): > 1000 µg/mL |
